Broadly, the IC50 is the concentration at which inhibition is half-maximal. A low value points to higher potency.

Assay [1] has as its system Human immunodeficiency virus 1. In words: Antiviral activity against HIV-1 infected human MT-4 cells. The format is functional, organism-based. Conditions: Human immunodeficiency virus 1, MT4. The method, boiled down: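 HTLV-1-transformed MT4 cells were infected with HIV-1 strain 3B at 100× the amount giving a 50% drop in cell growth. They were cultured 5 days with a range of compound concentrations. IC50 is the concentration restoring 50% of infected-cell growth (cytopathic effect) relative to uninfected MT4 controls.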

In another assay the test system is MT4. In words: Cell culture cytotoxicity against MT-4 cells. The format is functional, cell-based. Conditions: Homo sapiens. The procedure, abridged:
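MT4 cells were exposed to compound in parallel with the 5-day HIV-1 strain 3B cytopathic-effect assay. Compound-induced cytotoxicity is reported as the cell culture cytotoxicity IC50 (CCIC50).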

Assay [2] concerns the target Human immunodeficiency virus type 1 reverse transcriptase (Human immunodeficiency virus 1, UniProt Q72547). In words: Inhibitory activity against HIV-1 reverse transcriptase. The method, boiled down:
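Recombinant HIV RT at 1 nM was combined with 40 nM Eu-chelate-labeled biotinylated DNA primer/RNA template and 100 nM Cy5-dUTP. Reactions were started with enzyme.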

Regarding `COc1cccc([S+]([O-])c2cccc(N)c2C#N)c1` (stereo unspecified), the IC50 in assay [1] is 16 µM; in the assay on MT4, above 80 µM; in assay [2] it was 19 µM.
As to `Cc1ccccc1[S+]([O-])c1cccc(N)c1C#N` (stereo unspecified), the 50% inhibitory concentration (IC50) in assay [1] was 93 µM; in the assay on MT4, above 200 µM; in assay [2] it was above 21 µM.
As to `N#Cc1c(N)cccc1S(=O)(=O)c1ccccc1F`, the IC50 in assay [1] is 3 µM; in the assay with MT4, 57 µM; in assay [2], 5 µM.
For the compound `O=[N+]([O-])c1ccccc1Sc1ccccc1[N+](=O)[O-]`, the IC50 in assay [1] was 93.5 µM; with MT4, above 200 µM; in assay [2] it was above 20 µM.
`N#Cc1c(N)cccc1S(=O)(=O)c1ccc(Br)cc1`: the concentration for half-maximal inhibition (IC50) in assay [1] is 20 µM; in the assay on MT4, above 200 µM; in assay [2], above 14 µM.
In the case of `COc1ccccc1Sc1cccc(N)c1C#N`, the IC50 was 4.3 µM in assay [1], above 200 µM in the assay on MT4 and 2.7 µM in assay [2].
In the case of `COc1ccc(S(=O)(=O)c2cccc(N)c2C#N)cc1`, the values for the IC50 (in assay [1]; in the assay with MT4; in assay [2]) were 25 µM, above 200 µM and 13 µM, respectively.
Consider `N#Cc1c(N)cccc1S(=O)(=O)c1cccc(C(F)(F)F)c1`, for which the values for the IC50 (in assay [1]; in the assay on MT4; in assay [2]) were 3.5 µM, 197 µM and 5.3 µM, respectively.
On to `Cc1cc(O)cc(S(=O)(=O)c2cccc(N)c2C#N)c1`, for which the IC50 in assay [1] amounted to 0.43 µM; in the assay with MT4, 167 µM.
Turning to `N#Cc1c(N)cccc1Sc1cccc(Br)c1`, the values for the IC50 (in assay [1]; with MT4; in assay [2]) were 5.1 µM, 53 µM and 15 µM, respectively.
Turning to `Cc1cc(C)cc(S(=O)(=O)c2cccc(NC3CCCCC3)c2C#N)c1`, the IC50 (in assay [1]; with MT4) was above 200 µM throughout.
As for `Cc1cc(C)cc([S+]([O-])c2cccc(N)c2C#N)c1` (stereo unspecified), the half-maximal inhibitory concentration (IC50) came to 0.34 µM in assay [1], 200 µM in the assay with MT4 and 0.5 µM in assay [2].
In assay [2], `O=[N+]([O-])c1ccccc1S(=O)(=O)c1ccccc1[N+](=O)[O-]` gave an IC50 of 14 µM.
As to `N#Cc1cccc([S+]([O-])c2cccc(N)c2C#N)c1` (stereo unspecified), the IC50 is 14.2 µM in assay [1], above 200 µM in the assay on MT4 and above 15 µM in assay [2].
`Cc1ccc([S+]([O-])c2cccc(N)c2C#N)cc1` (stereo unspecified): the IC50 is 49 µM in assay [1], above 200 µM in the assay with MT4 and above 21 µM in assay [2].
As for `N#Cc1c(F)cccc1S(=O)(=O)c1cc(Cl)cc(Cl)c1`, the IC50 in assay [1] came to 42 µM; in the assay on MT4, 188 µM.
Turning to `Cc1ccc(Sc2cccc(N)c2C#N)cc1`, the values for the IC50 (in assay [1]; in the assay with MT4; in assay [2]) were 115 µM, above 200 µM and 5.7 µM, respectively.
As to `Cc1ccccc1S(=O)(=O)c1cccc(N)c1C#N`, the values for the IC50 (in assay [1]; in the assay with MT4; in assay [2]) were 2.3 µM, above 200 µM and 4.5 µM, respectively.
In the case of `N#Cc1c(N)cccc1Sc1cccc(F)c1`, the values for the IC50 (in assay [1]; in the assay on MT4; in assay [2]) were 9.8 µM, 162 µM and 12 µM, respectively.
In the case of `N#Cc1ccccc1Sc1cccc(N)c1C#N`, the figures for the IC50 (in assay [1]; in the assay with MT4; in assay [2]) were above 6.4 µM, 42 µM and 9.1 µM, respectively.
As to `Nc1cccc(S(=O)(=O)c2ccccc2)c1`, the IC50 (in assay [1]; with MT4) was above 50 µM throughout.
In the case of `N#Cc1c(N)cccc1S(=O)(=O)c1cccc(Br)c1`, the IC50 in assay [1] is 0.54 µM; with MT4 it was above 200 µM; in assay [2], 0.2 µM.
Take `O=[N+]([O-])c1ccccc1S(=O)(=O)c1ccccc1`: the IC50 in assay [1] came out at 2.2 µM; in assay [2] it was 16 µM.
`N#Cc1c(N)cccc1Sc1ccccc1Br`: the results for the IC50 (in assay [1]; in the assay on MT4; in assay [2]) were 30 µM, 41 µM and above 21 µM, respectively.
On to `N#Cc1c(N)cccc1Sc1cc(Cl)ccc1Cl`, for which the IC50 is above 0.8 µM in assay [1], 4.3 µM with MT4 and 3.5 µM in assay [2].
In the case of `N#Cc1c(N)cccc1[S+]([O-])c1cccc(Br)c1` (stereo unspecified), the values for the IC50 in assay [1] and in assay [2] were 0.08 µM and 4.8 µM, respectively.
Take `N#Cc1c(N)cccc1[S+]([O-])c1ccc(Br)cc1` (stereo unspecified): the IC50 in assay [1] is 20.2 µM; in the assay on MT4 it was above 200 µM; in assay [2] it was above 21 µM.
Regarding `N#Cc1c(N)cccc1Sc1cccc(C(F)(F)F)c1`, the IC50 in assay [1] stood at 12.8 µM; with MT4 it was 34 µM; in assay [2] it was 7.1 µM.
Take `Cc1ccc(S(=O)(=O)c2cccc(N)c2C#N)cc1`: the 50% inhibitory concentration (IC50) is 9.5 µM in assay [1], above 200 µM in the assay on MT4 and 7.3 µM in assay [2].
With `N#Cc1ccc(S(=O)(=O)c2cccc(N)c2C#N)cc1`, the IC50 was 80 µM in assay [1], above 200 µM in the assay with MT4 and above 18 µM in assay [2].
In the same order, the values of `N#Cc1ccccc1S(=O)(=O)c1cccc(N)c1C#N` are 5.4 µM, above 200 µM and 6 µM.
`N#Cc1c(N)cccc1S(=O)(=O)c1ccccc1Cl`: the IC50 in assay [1] was 4.1 µM; with MT4 it was above 200 µM; in assay [2] it was 5.9 µM.
`N#Cc1cccc(Sc2cccc(N)c2C#N)c1`: the IC50 came to 1.73 µM in assay [1], 80 µM in the assay with MT4 and 1.1 µM in assay [2].
As for `Cc1cc(Cl)cc(Sc2cccc(N)c2C#N)c1`, the IC50 came out at 1.76 µM in assay [1], 16 µM with MT4 and 1.7 µM in assay [2].
In the same order, the values of `N#Cc1c(N)cccc1Sc1ccc(Cl)cc1` are above 32 µM, 113 µM and 12 µM.
Take `N#Cc1c(N)cccc1S(=O)(=O)c1ccc2ccccc2c1`: the half-inhibitory concentration (IC50) is 0.05 µM in assay [1], above 200 µM with MT4 and 0.03 µM in assay [2].
Turning to `Cc1cc(Cl)cc([S+]([O-])c2cccc(N)c2C#N)c1` (stereo unspecified), the IC50 in assay [1] was 0.32 µM; in the assay with MT4, above 200 µM; in assay [2], 0.52 µM.
In the case of `Cc1cc(C)cc(S(=O)(=O)c2cccc(F)c2C#N)c1`, the values for the IC50 (in assay [1]; in the assay on MT4) were 1.5 µM and above 200 µM, respectively.
For the compound `N#Cc1c(N)cccc1[S+]([O-])c1ccccc1Br` (stereo unspecified), the IC50 was 39.2 µM in assay [1], 168 µM in the assay on MT4 and above 19 µM in assay [2].
Consider `CCCCOc1cc(C)cc(S(=O)(=O)c2cccc(N)c2C#N)c1`, for which the IC50 in assay [1] was 0.6 µM; with MT4, above 2 µM; in assay [2] it was 0.4 µM.
For the compound `N#Cc1c(N)cccc1[S+]([O-])c1cccc(C(F)(F)F)c1` (stereo unspecified), the values for the IC50 (in assay [1]; with MT4; in assay [2]) were 40 µM, 125 µM and above 22 µM, respectively.
Turning to `COc1cccc(Sc2cccc(N)c2C#N)c1`, the results for the IC50 (in assay [1]; with MT4; in assay [2]) were 6 µM, above 200 µM and 1.5 µM, respectively.
On to `N#Cc1c(N)cccc1Sc1cccc(Cl)c1`, for which the IC50 in assay [1] worked out at 7.4 µM; in the assay on MT4 it was 53 µM; in assay [2], 16 µM.
Turning to `CCCCNc1cccc(S(=O)(=O)c2cc(C)cc(C)c2)c1C#N`, the figures for the IC50 (in assay [1]; in the assay on MT4) were above 12 µM and above 200 µM, respectively.
Turning to `CCCOc1cc(C)cc(S(=O)(=O)c2cccc(N)c2C#N)c1`, the IC50 in assay [1] was 0.06 µM; in the assay with MT4 it was 11 µM.
In the case of `N#Cc1c(N)cccc1Sc1cccc(N)c1`, the IC50 is 31.5 µM in assay [1], 168 µM in the assay on MT4 and above 23 µM in assay [2].
For `N#Cc1cccc(S(=O)(=O)c2cccc(N)c2C#N)c1`, the IC50 is 2.4 µM in assay [1], above 200 µM with MT4 and 1.8 µM in assay [2].
The corresponding values for `COc1cc(C)cc(Sc2cccc(N)c2C#N)c1` are 2 µM, 10 µM and 0.14 µM.
Turning to `N#Cc1ccccc1[S+]([O-])c1cccc(N)c1C#N` (stereo unspecified), the IC50 is 3.9 µM in assay [1], above 200 µM with MT4 and 9.9 µM in assay [2].
The corresponding values for `N#Cc1c(N)cccc1S(=O)(=O)c1ccccc1` are 2 µM, above 5 µM and 6.9 µM.
As to `CCOc1cc(C)cc(S(=O)(=O)c2cccc(N)c2C#N)c1`, the values for the IC50 (in assay [1]; in the assay with MT4) were 0.06 µM and 9 µM, respectively.
The corresponding values for `COc1cc(C)cc(S(=O)(=O)c2cccc(F)c2C#N)c1` are 51 µM and 8 µM.
As to `Cc1cc(C)cc(Sc2cccc(N)c2C#N)c1`, the IC50 in assay [1] was 0.43 µM; with MT4, above 2 µM; in assay [2] it was 1.1 µM.
In the same order, the values of `COc1ccc([S+]([O-])c2cccc(N)c2C#N)cc1` (stereo unspecified) are above 200 µM, above 200 µM and above 20 µM.
On to `COc1cc(Sc2cccc(N)c2C#N)cc(C(F)(F)F)c1`, for which the IC50 in assay [1] stood at 5.1 µM; in the assay on MT4 it was 9 µM; in assay [2], 13 µM.
In the same order, the values of `Cc1cccc(Sc2cccc(N)c2C#N)c1` are 6.1 µM, 79 µM and 0.96 µM.
With `N#Cc1c(N)cccc1Sc1ccccc1Cl`, the IC50 in assay [1] came to 4.1 µM; in the assay with MT4, 33 µM; in assay [2], 7.2 µM.
As to `N#Cc1c(N)cccc1S(=O)(=O)c1ccc(Cl)cc1`, the IC50 was 3 µM in assay [1] and above 5 µM in the assay with MT4.
Turning to `N#Cc1c(N)cccc1S(=O)(=O)c1cc(Cl)ccc1Cl`, the values for the IC50 (in assay [1]; in the assay with MT4; in assay [2]) were 0.3 µM, above 200 µM and 0.3 µM, respectively.
For `N#Cc1c(N)cccc1[S+]([O-])c1cc(Cl)ccc1Cl` (stereo unspecified), the IC50 in assay [1] was 9.85 µM; with MT4 it was above 200 µM; in assay [2], 6.2 µM.
Consider `Cc1cccc(S(=O)(=O)c2cccc(N)c2C#N)c1`, for which the IC50 in assay [1] amounted to 0.4 µM; in the assay on MT4 it was 179 µM; in assay [2] it was 0.2 µM.
Regarding `N#Cc1c(N)cccc1S(=O)(=O)c1cccc(F)c1`, the IC50 in assay [1] was 3 µM; with MT4, above 200 µM.
